The record followed here is ChEMBL document CHEMBL1155671, “New circulin macrocyclic polypeptides from Chassalia parvifolia” (J Nat Prod, 2000).

Common to all, as to assay type: functional, organism-based
The test system of experiment [1] is Human immunodeficiency virus 1. Briefly: Antiviral activity against HIV1 3B in human CEM-SS cells assessed as inhibition of virus-induced cytopathic effect by XTT assay. The settings on record: Human immunodeficiency virus 1, 3B. The procedure, abridged:
(§1)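 Peptide samples dissolved in 100% DMSO or H2O-DMSO (3:1), then diluted to test concentrations. Tested in an in vitro XTT tetrazolium-based cell assay for protection against the cytopathic effects of productive HIV-1 infection. EC50 is the concentration giving 50% protection, determined separately for each virus strain and target cell line pairing.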
On the technique in general: Cytopathic effects are the visible damage that an infection or toxin causes in cultured cells.

The test system of experiment [2] is Human immunodeficiency virus 1. Briefly: Antiviral activity against HIV1 RF in human CEM-SS cells assessed as inhibition of virus-induced cytopathic effect by XTT assay. The following applies: Human immunodeficiency virus 1, RF. The procedure, abridged:
as §1

In experiment [3] the test system is Human immunodeficiency virus 1. Briefly: Antiviral activity against HIV1 214 in human CEM-SS cells assessed as inhibition of virus-induced cytopathic effect by XTT assay. The following applies: Human immunodeficiency virus 1, CEM-SS. The procedure, abridged: as §1
Experiment [4] deals with Human immunodeficiency virus 1. Put plainly: Antiviral activity against HIV1 205 in human CEM-SS cells assessed as inhibition of virus-induced cytopathic effect by XTT assay. The following applies: Human immunodeficiency virus 1, CEM-SS. The procedure, abridged: as §1
The subject of experiment [5] is Human immunodeficiency virus 1. Briefly: Antiviral activity against HIV1 G in human CEM-SS cells assessed as inhibition of virus-induced cytopathic effect by XTT assay. The following applies: Human immunodeficiency virus 1, CEM-SS. In outline: as §1
In experiment [6] the test system is Human immunodeficiency virus 1. Put plainly: Antiviral activity against HIV1 SK1 in human CEM-SS cells assessed as inhibition of virus-induced cytopathic effect by XTT assay. The settings on record: Human immunodeficiency virus 1, CEM-SS. In outline: as §1
Experiment [7] has as its system Human immunodeficiency virus 1. Briefly: Antiviral activity against HIV1 N119 in human CEM-SS cells assessed as inhibition of virus-induced cytopathic effect by XTT assay. The following applies: Human immunodeficiency virus 1, CEM-SS. The procedure, abridged: as §1
For experiment [8], the system named is Human immunodeficiency virus 1. Put plainly: Antiviral activity against HIV1 A17 in human MT2 cells assessed as inhibition of virus-induced cytopathic effect by XTT assay. The following applies: Human immunodeficiency virus 1, A17, MT2. The procedure, abridged: as §1
Experiment [9] relates to Human immunodeficiency virus 1. Briefly: Antiviral activity against HIV1 G9106 in human MT2 cells assessed as inhibition of virus-induced cytopathic effect by XTT assay. The following applies: Human immunodeficiency virus 1, G9106, MT2. In outline:
as §1

The test system of experiment [10] is Human immunodeficiency virus 1. Put plainly: Antiviral activity against HIV1 H1122 in human MT2 cells assessed as inhibition of virus-induced cytopathic effect by XTT assay. The settings on record: Human immunodeficiency virus 1, MT2. The procedure, abridged: as §1
Experiment [11] has as its system Human immunodeficiency virus 1. Briefly: Antiviral activity against HIV1 3B in human MT2 cells assessed as inhibition of virus-induced cytopathic effect by XTT assay. The settings on record: Human immunodeficiency virus 1, 3B. The procedure, abridged:
as §1

Molecules are shown by their SMILES. Positions of bridges follow the written chain, without caps; N, C: chain ends. Residues, ends and D or L forms follow the SMILES beside them.

With `CC[C@H](C)[C@@H]1NC(=O)[C@@H]2CSSC[C@@H]3NC(=O)[C@H](C(C)C)NC(=O)[C@H](CCCCN)NC(=O)[C@H](CO)NC(=O)[C@H](CCCCN)NC(=O)[C@@H]4CSSC[C@H](NC(=O)[C@H](CO)NC(=O)[C@H](CCC(=O)O)NC(=O)CNC(=O)[C@H](CSSC[C@H](NC(=O)CNC(=O)[C@H](C)NC(=O)[C@H](C(C)C)NC(=O)[C@H](CO)NC(=O)[C@H]([C@@H](C)O)NC1=O)C(=O)N[C@@H](CO)C(=O)N4)NC(=O)[C@@H]1CCCN1C(=O)[C@H]([C@@H](C)CC)NC(=O)CNC(=O)[C@H](CC(N)=O)NC(=O)[C@H](CCCNC(=N)N)NC(=O)[C@H](Cc1ccc(O)cc1)NC3=O)C(=O)N[C@@H](C(C)C)C(=O)N[C@@H](Cc1ccccc1)C(=O)N[C@@H]([C@@H](C)CC)C(=O)N1CCC[C@H]1C(=O)N2` [CIRCULIN C] (cyclo(AGCSCKSKVCYRNGIPCGESCVFIPCITSV); disulfide 3-17, 5-21, 10-26), the EC50 was found to be 73 nM in [1]; 165 nM in experiment [2]; 213 nM in [3]; 155 nM in [4]; 111 nM in experiment [5]; 51 nM in experiment [6]. Also, the concentration for a half-maximal effect (EC50) was 241 nM in experiment [7]; 247 nM in experiment [8]; 67 nM in experiment [9]; 48 nM in experiment [10]; 200 nM in experiment [11].

With `CC[C@H](C)[C@@H]1NC(=O)[C@H](C)NC(=O)[C@H](C)NC(=O)[C@H](CO)NC(=O)[C@H]([C@@H](C)CC)NC(=O)[C@@H]2CSSC[C@@H]3NC(=O)[C@H](C(C)C)NC(=O)[C@H](CCCCN)NC(=O)[C@H](CC(N)=O)NC(=O)[C@H](CCCCN)NC(=O)[C@@H]4CSSC[C@H](NC(=O)[C@H](CO)NC(=O)[C@H](CCC(=O)O)NC(=O)CNC(=O)[C@H](CSSC[C@H](NC(=O)CNC1=O)C(=O)N[C@@H](CO)C(=O)N4)NC(=O)[C@@H]1CCCN1C(=O)[C@H]([C@@H](C)CC)NC(=O)[C@H](C)NC(=O)[C@H](CCCNC(=N)N)NC(=O)[C@H](Cc1ccc(O)cc1)NC3=O)C(=O)N[C@@H](C(C)C)C(=O)N[C@@H](Cc1c[nH]c3ccccc13)C(=O)N[C@@H]([C@@H](C)CC)C(=O)N1CCC[C@H]1C(=O)N2` [CIRCULIN F] (cyclo(AAIGCSCKNKVCYRAIPCGESCVWIPCIS); disulfide 5-18, 7-22, 12-27), the EC50 in experiment [2], in experiment [3], in experiment [4], in experiment [5], in experiment [6] and in [7] was 50 nM each time. Also, the EC50 in experiment [8], in [9], in [10] and in experiment [11] was 50 nM in each case.

For the compound `CC[C@H](C)[C@@H]1NC(=O)[C@H](CCCCN)NC(=O)[C@H](CC(=O)O)NC(=O)[C@H](Cc2cnc[nH]2)NC(=O)[C@H](Cc2ccc(O)cc2)NC(=O)[C@@H]2CSSC[C@@H]3NC(=O)[C@@H]4CCCN4C(=O)[C@H]([C@@H](C)CC)NC(=O)[C@H](Cc4c[nH]c5ccccc45)NC(=O)[C@H](C(C)C)NC(=O)[C@@H]4CSSC[C@H](NC(=O)[C@H](CCCCN)NC(=O)[C@H](CSSC[C@H](NC(=O)[C@@H]5CCCN5C1=O)C(=O)NCC(=O)N[C@@H](CCC(=O)O)C(=O)N[C@@H](CO)C(=O)N4)NC(=O)[C@H](CC(N)=O)NC(=O)[C@H](Cc1ccccc1)NC(=O)[C@H](C(C)C)NC(=O)[C@H](CO)NC(=O)[C@H]([C@@H](C)O)NC(=O)[C@H](CC(C)C)NC3=O)C(=O)N[C@@H](CCC(=O)O)C(=O)N[C@@H](CC(N)=O)C(=O)N[C@@H](CCCCN)C(=O)N[C@@H](C(C)C)C(=O)N2` [CIRCULIN E] (cyclo(CENKVCYHDKIPCGESCVWIPCLTSVFNCK); disulfide 1-17, 6-22, 13-29), the EC50 in experiment [2], in [3], in experiment [4], in experiment [5], in experiment [6] and in [7] was 50 nM each time. Moreover, the EC50 in experiment [8], in experiment [9], in [10] and in experiment [11] was 50 nM each time.

The term EC50 denotes the concentration that produces a half-maximal response.
